# System: HEK-293T
# Experiment: Multiplex assay against HEK293T
# Assay type: toxicity, cell-based
# Details: human
# Outline: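 Live cells were stained at seeding with Hoechst33342, BioTracker Green Microtubule Cytoskeleton Dye, MitoTracker Red and Annexin V Alexa Fluor 680. Following compound addition, they were imaged on a CQ1 microscope at 37°C and 5% CO2 and gated by CellPathfinder machine learning into Hoechst high-intensity objects or normal cells, with normal cells split into healthy, pyknosed or fragmented nuclei and pyknosed cells into mitotic or apoptotic. Tubulin, mitochondrial-mass and membrane-permeability phenotypes are per cents of healthy-nucleus cells.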
# [1] = 12 h, 1 µM, compound concentration 1 uM, replicate 1
# [2] = 12 h, 1 µM, compound concentration 1 uM, replicate 2
# [3] = 12 h, 10 µM, compound concentration 10 uM, replicate 1
# [4] = 12 h, 10 µM, compound concentration 10 uM, replicate 2
# [5] = 24 h, 1 µM, compound concentration 1 uM, replicate 1
# [6] = 24 h, 1 µM, compound concentration 1 uM, replicate 2
# [7] = 24 h, 10 µM, compound concentration 10 uM, replicate 1
# [8] = 24 h, 10 µM, compound concentration 10 uM, replicate 2
# [9] = 48 h, 1 µM, compound concentration 1 uM, replicate 1
# [10] = 48 h, 1 µM, compound concentration 1 uM, replicate 2
# [11] = 48 h, 10 µM, compound concentration 10 uM, replicate 1
# [12] = 48 h, 10 µM, compound concentration 10 uM, replicate 2
compound,measurement,setting,value
CN(C)CCCc1cc(C(=O)Nc2ccc(-c3ccncc3)cc2)ccc1O.Cl.Cl,Population Apoptotic (%),[1],27%
same,Population Fragmented Nuclei (%),[1],5%
same,Population Healthy Nuclei (%),[1],79%
same,Population Hoechst High Intensity Objects (%),[1],9%
same,Population Membrane Permeable-Phenotype (%),[1],0%
same,Population Mitochondria Different-Phenotype (%),[1],48%
same,Population Mitotic Cells (%),[1],72%
same,Population Normal (%),[1],90%
same,Population Pyknosed Nuclei (%),[1],14%
same,Population Tubulin-Different-Phenotype (%),[1],37%
same,Total Cell Count,[1],358
same,Population Apoptotic (%),[2],37%
same,Population Healthy Nuclei (%),[2],82%
same,Population Hoechst High Intensity Objects (%),[2],8%
same,Population Mitochondria Different-Phenotype (%),[2],58%
same,Population Mitotic Cells (%),[2],62%
same,Population Normal (%),[2],91%
same,Population Pyknosed Nuclei (%),[2],11%
same,Population Tubulin-Different-Phenotype (%),[2],14%
same,Total Cell Count,[2],367
same,Population Apoptotic (%),[3],31%
same,Population Fragmented Nuclei (%),[3],10%
same,Population Healthy Nuclei (%),[3],81%
same,Population Hoechst High Intensity Objects (%),[3],6%
same,Population Membrane Permeable-Phenotype (%),[3],0%
same,Population Mitochondria Different-Phenotype (%),[3],49%
same,Population Mitotic Cells (%),[3],68%
same,Population Normal (%),[3],93%
same,Population Pyknosed Nuclei (%),[3],7%
same,Population Tubulin-Different-Phenotype (%),[3],33%
same,Total Cell Count,[3],460
same,Population Apoptotic (%),[4],60%
same,Population Fragmented Nuclei (%),[4],11%
same,Population Healthy Nuclei (%),[4],77%
same,Population Hoechst High Intensity Objects (%),[4],9%
same,Population Membrane Permeable-Phenotype (%),[4],2%
same,Population Mitochondria Different-Phenotype (%),[4],63%
same,Population Mitotic Cells (%),[4],39%
same,Population Normal (%),[4],90%
same,Population Pyknosed Nuclei (%),[4],11%
same,Total Cell Count,[4],391
same,Population Apoptotic (%),[5],25%
same,Population Fragmented Nuclei (%),[5],11%
same,Population Healthy Nuclei (%),[5],78%
same,Population Hoechst High Intensity Objects (%),[5],5%
same,Population Membrane Permeable-Phenotype (%),[5],1%
same,Population Mitochondria Different-Phenotype (%),[5],26%
same,Population Mitotic Cells (%),[5],74%
same,Population Normal (%),[5],94%
same,Population Pyknosed Nuclei (%),[5],10%
same,Population Tubulin-Different-Phenotype (%),[5],21%
same,Total Cell Count,[5],542
same,Population Fragmented Nuclei (%),[6],9%
same,Population Healthy Nuclei (%),[6],83%
same,Population Membrane Permeable-Phenotype (%),[6],0%
same,Population Mitochondria Different-Phenotype (%),[6],32%
same,Population Mitotic Cells (%),[6],75%
same,Population Pyknosed Nuclei (%),[6],6%
same,Population Tubulin-Different-Phenotype (%),[6],9%
same,Total Cell Count,[6],486
same,Population Apoptotic (%),[7],32%
same,Population Fragmented Nuclei (%),[7],12%
same,Population Healthy Nuclei (%),[7],77%
same,Population Hoechst High Intensity Objects (%),[7],5%
same,Population Membrane Permeable-Phenotype (%),[7],0%
same,Population Mitochondria Different-Phenotype (%),[7],38%
same,Population Mitotic Cells (%),[7],67%
same,Population Normal (%),[7],94%
same,Population Pyknosed Nuclei (%),[7],9%
same,Population Tubulin-Different-Phenotype (%),[7],23%
same,Total Cell Count,[7],588
same,Population Apoptotic (%),[8],47%
same,Population Fragmented Nuclei (%),[8],15%
same,Population Healthy Nuclei (%),[8],74%
same,Population Hoechst High Intensity Objects (%),[8],15%
same,Population Mitochondria Different-Phenotype (%),[8],48%
same,Population Mitotic Cells (%),[8],52%
same,Population Normal (%),[8],84%
same,Population Tubulin-Different-Phenotype (%),[8],19%
same,Total Cell Count,[8],505
same,Population Apoptotic (%),[9],23%
same,Population Fragmented Nuclei (%),[9],11%
same,Population Healthy Nuclei (%),[9],81%
same,Population Hoechst High Intensity Objects (%),[9],2%
same,Population Membrane Permeable-Phenotype (%),[9],2%
same,Population Mitochondria Different-Phenotype (%),[9],19%
same,Population Mitotic Cells (%),[9],76%
same,Population Normal (%),[9],97%
same,Population Pyknosed Nuclei (%),[9],6%
same,Population Tubulin-Different-Phenotype (%),[9],14%
same,Total Cell Count,[9],814
same,Population Apoptotic (%),[10],21%
same,Population Fragmented Nuclei (%),[10],16%
same,Population Healthy Nuclei (%),[10],75%
same,Population Hoechst High Intensity Objects (%),[10],5%
same,Population Membrane Permeable-Phenotype (%),[10],1%
same,Population Mitochondria Different-Phenotype (%),[10],24%
same,Population Mitotic Cells (%),[10],78%
same,Population Normal (%),[10],94%
same,Population Pyknosed Nuclei (%),[10],8%
same,Population Tubulin-Different-Phenotype (%),[10],13%
same,Total Cell Count,[10],596
same,Population Apoptotic (%),[11],29%
same,Population Fragmented Nuclei (%),[11],17%
same,Population Healthy Nuclei (%),[11],75%
same,Population Hoechst High Intensity Objects (%),[11],5%
same,Population Membrane Permeable-Phenotype (%),[11],1%
same,Population Mitochondria Different-Phenotype (%),[11],21%
same,Population Mitotic Cells (%),[11],70%
same,Population Normal (%),[11],94%
same,Population Pyknosed Nuclei (%),[11],6%
same,Population Tubulin-Different-Phenotype (%),[11],13%
same,Total Cell Count,[11],883
same,Population Apoptotic (%),[12],58%
same,Population Fragmented Nuclei (%),[12],15%
same,Population Healthy Nuclei (%),[12],76%
same,Population Hoechst High Intensity Objects (%),[12],11%
same,Population Membrane Permeable-Phenotype (%),[12],0%
same,Population Mitochondria Different-Phenotype (%),[12],35%
same,Population Mitotic Cells (%),[12],41%
same,Population Normal (%),[12],88%
same,Population Pyknosed Nuclei (%),[12],7%
same,Population Tubulin-Different-Phenotype (%),[12],20%
same,Total Cell Count,[12],641
